Only some compounds are listed: those with a hit (about 2.9% of all), similar ones and a draw of the others.
RBBP9 inhibitor – human RBBP9 hydrolase inhibition; recombinant RBBP9, FP-Rh probe fluorescence polarization; inhibition, % at 7.94 µM; AID 1515; O75884; 220,000 compounds, 0.2% hits;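 active = inhibition above the campaign mean of all tested compounds plus 3 SD, cut at about 14% in these data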
Target sequence (O75884 whole entry, looked up): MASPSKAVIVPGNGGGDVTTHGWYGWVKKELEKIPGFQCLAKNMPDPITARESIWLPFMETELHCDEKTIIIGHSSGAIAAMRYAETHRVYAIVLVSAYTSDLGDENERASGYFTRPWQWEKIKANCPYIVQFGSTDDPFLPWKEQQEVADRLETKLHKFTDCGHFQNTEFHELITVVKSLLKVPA
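System: RBBP9 protein | Quantity: 2.5 µM RBBP9 dispensing solution, before mixing | Reagent: FP-Rh probe, 375 nM dispensing solution | Timing: Enzyme-compound preincubation 30 min, then probe labeling 45 min, 25 °C | Measured by: Fluorescence polarization | Read-out: % inhibition | Replication: One well per compound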
PfM18AAP inh-1 – PfM18AAP enzyme inhibition | recombinant PfM18AAP, H-Glu-NHMec fluorogenic cleavage | 290,000 compounds, 1.2% hits | AID 1822 | inhibition, % at 7.35 µM;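 active = inhibition above the campaign mean inhibition over all tested compounds plus 3 SD, cut at about 28% in these data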
Runt-SMMHC FRET – inhibitors of human RUNX1 Runt domain binding to CBFb-SMMHC; Q01196+Q13951; Cerulean-Runt/Venus-CBFb-SMMHC FRET ratio 530/480, 1 h; inhibition, % at 20 µM; 220,000 compounds, 0.74% hits;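 active = mean inhibition across duplicate retests at 20 µM reaching about 50%, limit read from the data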;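 also: inhibitors lower the FRET ratio by blocking Runt binding to CBFb-SMMHC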
Runt-CBFb FRET – inhibitors of human RUNX1 Runt domain binding to CBFb | 220,000 compounds, 0.46% hits | Q01196+Q13951 | AID 1496 | Cerulean-Runt/Venus-CBFb FRET ratio 530/480, 1 h | inhibition, % at 20 µM;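 active = inhibition over about 50% at 20 µM in the single-dose screen, limit read from the data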
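Schedule: protein complex preformed 1 h, compound exposure 1 h, room temperature, dark; test system: Cerulean-labeled Runt domain protein; amount: 100 nM per protein; buffer or medium: Tris 50 mM pH 7.5, KCl, K2SO4, 0.01% BSA; read-out: loss of energy transfer signal; detection: FRET fluorescence; controls: 5 µM unlabeled CBFb as full-inhibition high control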
Hck-Nef inh – blocks Nef-activated human Hck kinase | P08631 | Recombinant Hck-YEEI plus Nef, Z-Lyte FRET kinase assay | inhibition, % at 20 µM | 220,000 compounds, 0.68% hits | AID 463187;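 active = Hck-Nef kinase inhibition above about 50%, limit read from the data; inactive = inhibition below that limit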
Target sequence (P08631 whole entry, looked up): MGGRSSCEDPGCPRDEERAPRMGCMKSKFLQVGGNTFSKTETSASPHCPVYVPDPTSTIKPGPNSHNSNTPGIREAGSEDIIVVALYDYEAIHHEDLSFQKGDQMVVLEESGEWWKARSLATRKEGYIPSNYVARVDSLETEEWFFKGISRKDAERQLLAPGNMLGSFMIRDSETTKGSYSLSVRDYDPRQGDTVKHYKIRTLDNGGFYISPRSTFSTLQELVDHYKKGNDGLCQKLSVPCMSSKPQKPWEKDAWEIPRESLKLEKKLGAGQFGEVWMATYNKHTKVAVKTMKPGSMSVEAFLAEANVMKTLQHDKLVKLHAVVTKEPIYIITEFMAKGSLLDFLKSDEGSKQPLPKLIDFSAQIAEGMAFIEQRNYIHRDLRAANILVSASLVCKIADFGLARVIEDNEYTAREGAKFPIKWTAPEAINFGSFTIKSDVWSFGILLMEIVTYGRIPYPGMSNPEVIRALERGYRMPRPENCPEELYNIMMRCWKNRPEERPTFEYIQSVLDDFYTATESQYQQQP
RanGTP-Impb inh – inhibitors of RanGTP-importin-beta interaction, primary screen, biochemical, FRET, CFP-Ran, YFP-importin-beta, homogeneous. cell-free CFP-Ran/YFP-importin-beta FRET ratio. inhibition, % (concentration not given with the values). 300,000 compounds, 1.1% hits. AID 2216;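 active = more than half of the replicate wells show a fall in the fluorescence ratio signal beyond about 16%, limit read from the data, passing the limit was not always enough; inconclusive = exactly half of the replicate wells pass the set limit; inactive = fewer than half of replicates pass the limit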
PfM18AAP inh-2 – PfM18AAP inhibition, confirmation; AID 2170; 2,400 compounds, 28% hits; shares compounds with PfM18AAP inh-1; inhibition, % at 7.35 µM; recombinant PfM18AAP, H-Glu-NHMec fluorogenic cleavage;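 active = mean inhibition over replicate wells above the hit cutoff set for the earlier primary screen, cut at about 29% in these data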
CTSL1 confirm – Cathepsin L (human) inhibition, confirmation. purified cathepsin L1, Z-Leu-Arg-MCA fluorescence. inhibition, % at 5.96 µM. shares compounds with PfM18AAP inh-1. 2,400 tested, under 10 active;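 active = average inhibition across replicates above the hit cutoff set in the earlier primary screen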
A number is an active result; - = inactive; ? = inconclusive; . = not tested or not shown.

SMILES	RBBP9 inhibitor	PfM18AAP inh-1	Runt-SMMHC FRET	Runt-CBFb FRET	Hck-Nef inh	RanGTP-Impb inh	PfM18AAP inh-2	CTSL1 confirm
COc1ccc(-c2cc(C#N)nc(NN)n2)cc1	-	36.5	-	-	-	-	36.0	-
CCc1nnc(N/N=C/c2c(F)cccc2Cl)n1N	.	-	.	.	.	-	.	.
Cc1cc(/C=N/Nc2ccc([N+](=O)[O-])cn2)c(C)n1-c1ccccc1	-	51	-	-	-	-	-	-
O=[N+]([O-])/C(C(Cl)=C(Cl)Cl)=C(\Nc1ccc(F)cc1)n1cncn1	-	81	-	-	-	-	79	-
O=C(Nc1ccccc1O)C(c1ccccc1)c1ccccc1	.	-	.	.	.	-	.	.
N#Cc1c(N2C(=O)Nc3ccccc3N2O)sc2c1CCCCCC2	-	34.9	-	-	-	-	-	-
CC1CCc2c(sc(NC(=O)CSc3ncn[nH]3)c2C#N)C1 (stereo unspecified)	-	-	-	-	-	-	.	.
O=C(COc1ccc2c(c1)OCO2)Nc1nnc(Cc2ccccc2)s1	.	38	.	.	.	-	-	-
Cc1cccc(C(=O)NCCNc2nc3cc(C)c(C)cc3cc2C)c1	-	-	-	-	-	-	.	.
O=C1/C(=C/c2ccc(O)c(O)c2)SC(=S)N1Nc1ccccc1	-	58.1	-	-	-	-	30.9	-
NNc1nc(-c2ccccc2)nc2sc3c(c12)CCCC3	-	32	-	-	-	-	-	-
CCCCCNC(=O)C(C#N)c1nc2ccccc2nc1N1CC(C)OC(C)C1 (stereo unspecified)	-	-	.	.	-	.	.	.
S=C(Nc1cc(Cl)ccc1Cl)Nn1cnnc1	-	81	-	-	-	-	77	-
O=C(NCCCN1CCOCC1)c1ccc(CNS(=O)(=O)c2ccc(F)cc2)cc1	-	-	-	-	-	-	.	.
O=C(/C=C/c1ccoc1)c1ccccc1O	-	-	-	-	-	-	.	.
CCOC(=O)C1=C(O)/C(=C/c2cc(OC)c(OC)c(OC)c2)SC1=Nc1ccc(OC)cc1	-	-	-	.	-	-	.	.
COc1ccc(-c2csc(=NCCO)n2-c2ccccc2)cc1	.	-	.	.	.	-	.	.
Cc1c(Cc2ccccc2)c(=O)n2c([nH]c3ccccc32)c1C#N	-	-	-	-	-	-	.	.
C/C(=N\Nc1ncc(Cl)cc1Cl)c1ccccn1	-	38	-	-	-	-	-	-
Cc1sc2c(c1C)C(=O)NC(c1cccc(O)c1)N2 (stereo unspecified)	-	49.1	-	-	-	-	-	-
COc1ccc(NC(=O)CSc2ncn[nH]2)c([N+](=O)[O-])c1	-	-	-	-	-	?	.	.
Cc1cccc(NC(=O)c2cc3c(=O)n4ccccc4nc3s2)c1	.	-	.	.	.	-	.	.
COc1ccc2c(c1OC)C(=O)N(c1ccc(C)cc1)C2=O	-	-	-	-	-	-	.	.
NS(=O)(=O)c1ccc(Nc2nc(-c3ccc(O)cc3)cs2)cc1	-	45	-	-	-	-	44	-
Cc1cccc(Oc2nc3ccccn3c(=O)c2/C=C(\C#N)C(=O)NC2CCS(=O)(=O)C2)c1C (stereo unspecified)	.	-	.	.	.	-	.	.
SMILES	RBBP9 inhibitor	PfM18AAP inh-1	Runt-SMMHC FRET	Runt-CBFb FRET	Hck-Nef inh	RanGTP-Impb inh	PfM18AAP inh-2	CTSL1 confirm
COc1ccc(S(=O)(=O)N2CCOCC2)cc1NC(=O)CCc1c[nH]c2ccccc12	-	-	-	-	-	-	.	.
O=C(CNCc1cccs1)Nc1ccc(OC(F)(F)F)cc1	.	-	.	.	.	-	.	.
N#Cc1c(NC(=O)CSc2ccccn2)oc(-c2ccccc2)c1-c1ccccc1	-	50.3	-	-	-	-	-	-
COc1ccc(CCn2c(=N)c(S(=O)(=O)c3ccc(Cl)cc3)cc3c(=O)n4ccccc4nc32)cc1	.	-	.	.	.	-	.	.
Cc1ccccc1NC(=O)c1c(C)[nH]c(=S)c(C#N)c1-c1ccco1	-	-	-	-	-	-	.	.
CCn1c2ccccc2c2nc3ccccc3nc21	-	-	-	-	-	-	.	.
Cc1c(C(=O)O)cccc1-n1c(C)cc(/C=N/Nc2ccc([N+](=O)[O-])cn2)c1C	-	59	-	-	62	-	-	-
O=c1ccc2cc3ccoc3cc2o1	.	-	.	.	.	-	.	.
C/C(=N\Nc1ncc(Cl)cc1Cl)c1ccc(N2CCOCC2)cc1	-	52	-	-	-	-	-	-
Cc1cccc(C)c1NC(=O)CSCC(=O)c1ccc(O)c(O)c1	-	48	-	-	-	-	-	-
Clc1ccc2c(NCc3ccccn3)ccnc2c1	.	-	.	.	.	-	.	.
Oc1ccc(Br)cc1CNc1cccc2cccnc12	.	46.2	.	.	.	-	-	102.7
COc1ccc(C(=O)NCC(=O)N/N=C/c2ccco2)cc1OC	.	44	.	.	.	-	-	-
CC(C)NC(=S)NNc1nc2ccccc2s1	-	40.8	-	-	-	-	34.4	-
CCOC(=O)N1CCN(S(=O)(=O)c2ccc(C(=O)NNc3nc4c(C)cccc4s3)cc2)CC1	-	38	-	-	-	?	-	-
CN(C)c1cccc(NC(=O)Cc2ccc(F)cc2)c1	-	39.2	-	-	-	-	-	-
O=[N+]([O-])c1cc2c(cc1/C=N/n1cnnc1)OCO2	-	39.3	-	-	-	-	-	-
CC(C)(C)N1CC(C(=O)Nc2cccc(Cl)c2Cl)CC1=O (stereo unspecified)	.	-	.	.	.	-	.	.
O=C(Nc1ccc(Br)cc1Cl)Nn1cnnc1	-	74.9	-	-	-	-	78.1	-
COc1ccc(Cl)cc1C(=O)Nn1cnnc1	.	36.8	.	.	.	-	-	-
CCN1CCN(S(=O)(=O)Cc2ccccc2Cl)CC1	.	-	.	.	.	-	.	.
CC(=O)Nc1ccc(NCC(=O)c2ccccc2)cc1	.	34.0	.	.	.	-	-	-
CCS(=O)(=O)N1Cc2ccccc2CC1C(=O)Nc1cccc(S(=O)(=O)N(C)C)c1 (stereo unspecified)	.	-	.	.	.	-	.	.
N#Cc1c2n(c(=S)n(-c3ccccc3[N+](=O)[O-])c1=O)CCCCC2	-	35	-	-	-	-	-	-
COc1cc(/C=C2\SC(=S)N(Nc3ccccc3)C2=O)ccc1O	-	-	-	-	-	-	.	.
Cc1cc(/C=N/NC(=O)CC#N)c(C)n1-c1ccc([N+](=O)[O-])cc1	-	34	-	-	-	-	-	-

Screens from PubChem.
